Results collected from several papers.
Target: Ephrin type-B receptor 3 (EPHB3, Homo sapiens, UniProt P54753)
Residues used in one study (P54753 34-998): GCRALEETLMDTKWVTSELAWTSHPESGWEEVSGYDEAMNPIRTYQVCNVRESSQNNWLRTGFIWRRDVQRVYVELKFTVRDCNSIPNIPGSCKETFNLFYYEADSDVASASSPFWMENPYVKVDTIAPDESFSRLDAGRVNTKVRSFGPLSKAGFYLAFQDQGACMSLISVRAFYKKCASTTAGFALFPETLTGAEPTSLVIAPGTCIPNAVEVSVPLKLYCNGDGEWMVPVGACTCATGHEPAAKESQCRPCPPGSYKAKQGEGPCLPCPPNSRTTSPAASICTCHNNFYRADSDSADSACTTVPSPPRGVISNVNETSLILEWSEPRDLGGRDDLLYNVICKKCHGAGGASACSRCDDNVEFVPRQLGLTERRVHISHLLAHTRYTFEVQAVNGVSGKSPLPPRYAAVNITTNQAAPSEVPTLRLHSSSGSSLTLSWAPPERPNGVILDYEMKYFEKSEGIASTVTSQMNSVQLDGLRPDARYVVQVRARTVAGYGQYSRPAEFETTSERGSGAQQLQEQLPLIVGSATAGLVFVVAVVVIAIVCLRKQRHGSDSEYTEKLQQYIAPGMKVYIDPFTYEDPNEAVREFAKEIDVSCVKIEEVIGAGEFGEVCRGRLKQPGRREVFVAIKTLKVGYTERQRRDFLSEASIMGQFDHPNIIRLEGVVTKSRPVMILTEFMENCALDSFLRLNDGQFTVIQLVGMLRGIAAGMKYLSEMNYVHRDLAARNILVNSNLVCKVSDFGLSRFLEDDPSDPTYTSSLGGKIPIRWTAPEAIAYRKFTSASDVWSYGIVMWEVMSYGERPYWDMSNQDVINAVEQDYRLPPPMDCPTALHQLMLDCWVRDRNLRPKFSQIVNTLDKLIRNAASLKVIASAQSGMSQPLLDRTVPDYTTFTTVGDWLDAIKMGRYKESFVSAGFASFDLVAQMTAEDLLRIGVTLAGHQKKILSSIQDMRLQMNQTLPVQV

The remaining binding of O=C(NCC1CCOCC1)c1n[nH]cc1NC(=O)c1c(F)cccc1F is reported as 100% (binding; competition with immobilised ligand; 1 µM).
The remaining binding of CN(C)c1ncc(F)c(-c2cnn3ncccc23)n1 is reported as 76% (binding; 1 µM).
The remaining binding of C=CC(=O)N1CCC(C(=O)NCC(=O)N2CCN(c3nc(-c4cnc(N)nc4C(F)F)nc(N4CCOCC4)n3)CC2)CC1 is reported as 98% (binding; competition with immobilised ligand; 1 µM).
CN(C)c1nccc(-c2cnn3ncccc23)n1 has a remaining binding of 88% (binding; 1 µM).
For Cc1c(C(=O)O)cc(-c2ccc(C3CCNCC3)cc2)c2ccc(-c3ccc(C(F)(F)F)cc3)cc12, the remaining binding was 100% (cell-free assay; competition with immobilised ligand; 1 µM).
The remaining binding of c1cncc(-c2cccc(Nc3nccc(NC4CCCCC4)n3)c2)c1 is reported as 89% (binding; competition with immobilised ligand; 10 µM).
The remaining binding of Cc1cc(-n2nc(Cc3cc(F)cc(C(F)(F)F)c3)nc2C)ccc1C(N)=O is reported as 100% (cell-free assay; competition with immobilised ligand; 1 µM).
N[C@@H]1CCN(c2nccc(-c3cnn4ncccc34)n2)C1 gave a remaining binding of 100% (binding; 1 µM).
The remaining binding of COc1ccc2c(c1)O[C@H](c1ccc(OC)c(OC)c1)C[C@@H]2NC(=O)C1(c2ccc3c(c2)OC(F)(F)O3)CC1 is reported as 91% (cell-free assay; competition with immobilised ligand; 1 µM).
The remaining binding of CC1CCCN1c1nccc(-c2cnn3ncccc23)n1 (centres unmarked) is reported as 89% (binding; 1 µM).
O=C(NCCCN1CCOCC1)c1ccc(Nc2nccc(-c3cc4ccccc4s3)n2)cc1 has a remaining binding of 93% (binding; competition with immobilised ligand; 1 µM).
O=C(O)c1cc(-c2ccc(C3CCNCC3)cc2)c2ccc(-c3ccc(C(F)(F)F)cc3)cc2c1 has a remaining binding of 100% (cell-free assay; competition with immobilised ligand; 1 µM).
O=C(c1ccc(Nc2nccc(-c3cc4ccccc4s3)n2)cc1)N1CCC(N2CCCC2)CC1 has a remaining binding of 100% (binding; competition with immobilised ligand; 1 µM).
With C[C@@H](c1ccc(-n2cnc3c(N)ncnc32)cc1)N1CCc2nn(C)c(Cc3ccccc3)c2C1=O the remaining binding was 90% (binding; competition with immobilised ligand; 0.1 µM).
The remaining binding of O=C(NCCCC1CCCCC1)c1ccc(CNC(=O)c2cnn(-c3ccccc3)c2C(F)(F)F)cc1 is reported as 79% (cell-free assay; competition with immobilised ligand; 0.1 µM).
With C[C@H]1CCN(c2nccc(-c3cnn4ncccc34)n2)C1 the remaining binding was 100% (binding; 1 µM).
The remaining binding of CNC(=O)[C@@H]1CC[C@@H](n2c(-c3ccc4cnccc4c3)nc3ccc(C(=O)NCc4cccc(C(N)=O)c4)cc32)C1 is reported as 100% (binding; competition with immobilised ligand; 1 µM).
O=C(c1ccc(Nc2ncc(Cl)c(-c3ccc(Cl)s3)n2)cc1)N1CCC(N2CCCC2)CC1 gave a remaining binding of 88% (binding; competition with immobilised ligand; 1 µM).
COCCOc1nc(-c2ccc(Cl)nc2)nc2c1CN(C(=O)c1ncn3ccccc13)CC2 has a remaining binding of 100% (cell-free assay; competition with immobilised ligand; 0.1 µM).
The remaining binding of CN(C)c1nccc(-c2cnc3ncccn23)n1 is reported as 91% (binding; 1 µM).
